Measured values pooled from the literature.
Each line is one published result; the experiments were not run side by side.
Effect on: cell growth or viability

O=C(Nc1ncc([N+](=O)[O-])s1)c1cc(Cl)ccc1Cl  CC50 (BHK-21; MTT): > 100 µM
C[C@H]1[C@H](OC(=O)CCC(=O)O)O[C@@H]2O[C@@]3(C)CC[C@H]4[C@H](C)CC[C@@H]1[C@@]24OO3  CC50 (Vero; WST-1; 18 h): 29.2 µM
Cc1cc(N)c2cc(NC(=O)Nc3ccc4nc(C)cc(N)c4c3)ccc2n1  CC50 (BHK-21; MTT; 42 h): 49 µM
Clc1ccc(CCC(Cn2ccnc2)Sc2c(Cl)cccc2Cl)cc1 (stereo not drawn)  CC50 (Vero; WST-1; 18 h): 34.9 µM
COc1cc(Nc2ccnc3ccc(Br)cc23)cc(OC)c1OC  CC50 (Vero; resazurin): 28.6 µM
O=C(Nc1ncc([N+](=O)[O-])s1)c1ccco1  CC50 (BHK-21; MTT): > 10 µM
OCCCCCCC1COOC2(CCCCCCCCCCC2)OOC1  CC50 (BHK-21; WST-1; 72 h): 3.4 µM
Cc1cc(C)cc([C@@H]2C[C@H]2C(=O)NC(C(=O)NC2CC2)c2ccc(C)c(C)c2)c1 (stereo partly drawn)  CC50 (BHK-21; MTT; 24 h): ~10 µM
O=C(NCc1ccc(Cl)cc1)C1CC1c1ccccc1 (stereo not drawn)  CC50 (BHK-21; MTT): > 100 µM
C=CC(=O)Nc1cccc(-c2snc3cc(-c4ccc(N)c(OC)c4)cnc23)c1  CC50 (Vero; resazurin): 21 µM
Nc1ccc(-c2ccc(Nc3cc(S(=O)(=O)O)c(N)c4c3C(=O)c3ccccc3C4=O)cc2)c(S(=O)(=O)O)c1  CC50 (BHK-21; MTT; 42 h): 177 µM
CC(=O)c1cccc(NC(=O)C(=O)[C@H](CC(C)C)NC(=O)[C@H](CC(C)C)NC(=O)[C@H](CC(C)C)NC(=O)OCc2ccccc2)c1  CC50 (Vero; ATP luminescence; 48 h): 17.7 µM
